# Source: ChEMBL document CHEMBL1152300, “Ligand specificity of constitutive androstane receptor as probed by induced-fit docking and mutagenesis” (J Med Chem, 2008)
# What was measured:
# [1] = molecular target: T1, Nuclear receptor subfamily 1 group I member 3 (Mus musculus, UniProt O35627, F171L); test: Activation of mouse CAR F171L mutant expressed in HEK293 cells at 10 uM by mammalian one-hybrid assay; assay type: cell-based; details: read-out: Activity
# In short: (§1)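 GAL4-DBD fused to mouse CAR LBD (residues 118-358), wild-type or point mutant, cotransfected with UASx4-tk-luc reporter and pCMVβ into HEK293 cells. Cells were exposed to final 1 µM, 2 µM or 10 µM test chemical, or 0.1% v/v DMSO, for 24 h after transfection. Luciferase was normalized to β-galactosidase and set against empty GAL4 vector (=1.0). Mean ± standard deviation, three independent experiments.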
# [2] = molecular target: T2, Nuclear receptor subfamily 1 group I member 3 (Mus musculus, UniProt O35627, T350M); test: Effect on nuclear co-repressor receptor binding to mouse CAR T350M mutant […] at 1 uM by yeast two-hybrid assay; assay type: cell-based; details: read-out: Activity
# T2 sequence (O35627 whole entry T350M, the tested form may be a part): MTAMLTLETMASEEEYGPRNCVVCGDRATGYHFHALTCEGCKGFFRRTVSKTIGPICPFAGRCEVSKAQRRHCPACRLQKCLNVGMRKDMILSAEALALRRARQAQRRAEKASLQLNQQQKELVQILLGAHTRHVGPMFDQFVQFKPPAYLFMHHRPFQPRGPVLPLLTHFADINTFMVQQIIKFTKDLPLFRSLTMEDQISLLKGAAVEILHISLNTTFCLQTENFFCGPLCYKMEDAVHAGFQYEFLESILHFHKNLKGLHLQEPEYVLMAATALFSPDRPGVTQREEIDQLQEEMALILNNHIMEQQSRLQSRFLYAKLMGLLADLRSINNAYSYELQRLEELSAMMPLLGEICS
# In short: (§2)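 Yeast expressing wild-type or mutant mouse CAR LBD plus NCoR, selected on SD plates lacking leucine and tryptophan. Pooled colonies treated with DMSO or compound for 3.5 h. β-Galactosidase activity normalized to cell density. Reference is 10 µM androstenol (=100). Mean ± SD of two independent determinations, each in triplicate.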
# [3] = molecular target: T3, Nuclear receptor subfamily 1 group I member 3 (Mus musculus, UniProt O35627, S251L); test: Decrease in mouse CAR S251L mutant activation expressed in HEK293 cells at 1 uM by mammalian one-hybrid assay; assay type: cell-based; details: read-out: Activity
# T3 sequence (O35627 whole entry S251L, the tested form may be a part): as the sequence (O35627 whole entry T350M, the tested form may be a part) above, with S251L, M350T counted along it
# In short: (§3)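 GAL4 DBD fused to mouse CAR LBD (residues 118-358), wild type or point mutant, cotransfected with UASx4-tk-luc reporter and pCMVβ into HEK293 cells. Cells cultured with DMSO (0.1% v/v) or compound (final 1, 2 or 10 µM). Lysed 24 h post-transfection. Luciferase normalized to β-galactosidase, expressed relative to empty GAL4 vector (=1.0). Mean ± SD, three independent experiments.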
# [4] = molecular target: Nuclear receptor subfamily 1 group I member 3 (Mus musculus, UniProt O35627, L253F); test: Effect on nuclear co-repressor receptor binding to mouse CAR L253F mutant […] at 1 uM by yeast two-hybrid assay; assay type: cell-based; details: read-out: Activity; in short: as §2
# Chain of Nuclear receptor subfamily 1 group I member 3 (Mus musculus, UniProt O35627, L253F) (O35627 whole entry L253F): as the sequence (O35627 whole entry T350M, the tested form may be a part) above, with L253F, M350T counted along it
# [5] = molecular target: T4, Nuclear receptor subfamily 1 group I member 3 (Mus musculus, UniProt O35627, T350A); test: Effect on nuclear co-repressor receptor binding to mouse CAR T350A mutant […] at 1 uM by yeast two-hybrid assay; assay type: cell-based; details: read-out: Activity; in short: as §2
# T4 sequence (O35627 whole entry T350A): as the sequence (O35627 whole entry T350M, the tested form may be a part) above, with M350A counted along it
# [6] = molecular target: Nuclear receptor subfamily 1 group I member 3 (Mus musculus, UniProt O35627, H213A); test: Activation of mouse CAR H213A mutant expressed in HEK293 cells at 1 uM by mammalian one-hybrid assay; assay type: cell-based; details: hek293, 1 µM; in short: as §3
# Chain of Nuclear receptor subfamily 1 group I member 3 (Mus musculus, UniProt O35627, H213A) (O35627 whole entry H213A): as the sequence (O35627 whole entry T350M, the tested form may be a part) above, with H213A, M350T counted along it
# [7] = molecular target: T2, Nuclear receptor subfamily 1 group I member 3; test: Decrease in steroid receptor coactivator 1 binding to mouse CAR T350M mutant […] at 1 uM by yeast two-hybrid assay; assay type: cell-based; details: read-out: Activity
# In short: as §2, with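 “SRC-1,” for “NCoR,”, “wild-type CAR + SRC-1 with DMSO” for “10 µM androstenol”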
# [8] = molecular target: T3, Nuclear receptor subfamily 1 group I member 3; test: Effect on steroid receptor co-activator 1 binding to mouse CAR S251L mutant […] at 1 uM by yeast two-hybrid assay; assay type: cell-based; details: read-out: Activity
# In short: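 Yeast two-hybrid assay. Yeast co-expressing wild-type or mutant mouse CAR LBD and the SRC-1 partner were selected on SD plates lacking leucine and tryptophan. Random colonies were pooled and amplified, then treated with DMSO or test chemical for 3.5 h. β-galactosidase activity was normalized to cell density and set relative to wild-type mCAR + SRC-1 with DMSO (=100). Mean ± standard deviation of two determinations, each in triplicate.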
# [9] = molecular target: T5, Nuclear receptor subfamily 1 group I member 3 (Mus musculus, UniProt O35627, L353A); test: Decrease in mouse CAR L353A mutant activation expressed in HEK293 cells at 1 uM by mammalian one-hybrid assay; assay type: cell-based; details: read-out: Activity; in short: as §3
# T5 sequence (O35627 whole entry L353A): as the sequence (O35627 whole entry T350M, the tested form may be a part) above, with M350T, L353A counted along it
# [10] = molecular target: T6, Nuclear receptor subfamily 1 group I member 3 (Mus musculus, UniProt O35627, Y336A); test: Decrease in steroid receptor coactivator 1 binding to mouse CAR Y336A mutant […] at 1 uM by yeast two-hybrid assay; assay type: cell-based; details: read-out: Activity
# T6 sequence (O35627 whole entry Y336A): as the sequence (O35627 whole entry T350M, the tested form may be a part) above, with Y336A, M350T counted along it
# In short: as §2, with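 “SRC-1,” for “NCoR,”, “wild-type CAR + SRC-1 with DMSO” for “10 µM androstenol”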
# [11] = molecular target: T1, Nuclear receptor subfamily 1 group I member 3; test: Effect on steroid receptor co-activator 1 binding to mouse CAR F171L mutant […] at 1 uM by yeast two-hybrid assay; assay type: cell-based; details: read-out: Activity
# In short: as §2, with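 “SRC-1,” for “NCoR,”, “wild-type CAR + SRC-1 with DMSO” for “10 µM androstenol”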
# [12] = molecular target: Nuclear receptor subfamily 1 group I member 3 (Mus musculus, UniProt O35627, N175A); test: Effect on nuclear co-repressor receptor binding to mouse CAR N175A mutant […] at 1 uM by yeast two-hybrid assay; assay type: cell-based; details: read-out: Activity; in short: as §2
# Chain of Nuclear receptor subfamily 1 group I member 3 (Mus musculus, UniProt O35627, N175A) (O35627 whole entry N175A): as the sequence (O35627 whole entry T350M, the tested form may be a part) above, with N175A, M350T counted along it
# [13] = molecular target: T7, Nuclear receptor subfamily 1 group I member 3 (Mus musculus, UniProt O35627, L212A); test: Effect on steroid receptor co-activator 1 binding to mouse CAR L212A mutant […] at 1 uM by yeast two-hybrid assay; assay type: cell-based; details: read-out: Activity
# T7 sequence (O35627 whole entry L212A): as the sequence (O35627 whole entry T350M, the tested form may be a part) above, with L212A, M350T counted along it
# In short: as §2, with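 “SRC-1,” for “NCoR,”, “wild-type CAR + SRC-1 with DMSO” for “10 µM androstenol”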
# [14] = molecular target: T1, Nuclear receptor subfamily 1 group I member 3; test: Effect on nuclear co-repressor receptor binding to mouse CAR F171L mutant […] at 1 uM by yeast two-hybrid assay; assay type: cell-based; details: read-out: Activity; in short: as §2
# [15] = molecular target: T5, Nuclear receptor subfamily 1 group I member 3; test: Decrease in steroid receptor coactivator 1 binding to mouse CAR L353A mutant […] at 1 uM by yeast two-hybrid assay; assay type: cell-based; details: read-out: Activity
# In short: as §2, with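 “SRC-1,” for “NCoR,”, “wild-type CAR + SRC-1 with DMSO” for “10 µM androstenol”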
# [16] = molecular target: T7, Nuclear receptor subfamily 1 group I member 3; test: Decrease in mouse CAR L212A mutant activation expressed in HEK293 cells at 10 uM by mammalian one-hybrid assay; assay type: cell-based; details: read-out: Activity; in short: as §3
# [17] = molecular target: T6, Nuclear receptor subfamily 1 group I member 3; details: HEK293, mouse, read-out: Activity
# [18] = molecular target: T7, Nuclear receptor subfamily 1 group I member 3; test: Activation of mouse CAR L212A mutant expressed in HEK293 cells at 2 uM by mammalian one-hybrid assay; assay type: cell-based; details: hek293, 2 µM; in short: as §1
# [19] = molecular target: Nuclear receptor subfamily 1 group I member 3 (Mus musculus, UniProt O35627, I252L); test: Enhancement of steroid receptor coactivator 1 binding to mouse CAR I252L mutant […] at 2 uM by yeast two-hybrid assay; assay type: cell-based
# Chain of Nuclear receptor subfamily 1 group I member 3 (Mus musculus, UniProt O35627, I252L) (O35627 whole entry I252L, the tested form may be a part): as the sequence (O35627 whole entry T350M, the tested form may be a part) above, with I252L, M350T counted along it
# In short: (§4)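 Yeast two-hybrid: yeast expressing wild-type or mutant mouse CAR LBD plus SRC-1 or NCoR, selected on SD medium lacking Leu and Trp. Pooled colonies treated with DMSO or test chemical for 3.5 h. β-Galactosidase normalized to cell density. SRC-1 reference: wild-type + DMSO = 100. NCoR reference: 10 µM androstenol = 100. Mean ± SD, two independent determinations, each in triplicate.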
# [20] = molecular target: T1, Nuclear receptor subfamily 1 group I member 3; test: Decrease in mouse CAR F171L mutant activation expressed in HEK293 cells at 2 uM by mammalian one-hybrid assay; assay type: cell-based; details: read-out: Activity; in short: as §1
# [21] = molecular target: T7, Nuclear receptor subfamily 1 group I member 3; test: Decrease in nuclear co-repressor receptor binding to mouse CAR L212A mutant […] at 2 uM by yeast two-hybrid assay; assay type: cell-based; details: read-out: Activity; in short: as §4
# [22] = molecular target: T4, Nuclear receptor subfamily 1 group I member 3; test: Decrease in nuclear co-repressor receptor binding to mouse CAR T350A mutant […] at 2 uM by yeast two-hybrid assay; assay type: cell-based; details: read-out: Activity; in short: as §4
# T1 sequence (O35627 whole entry F171L, the tested form may be a part): as the sequence (O35627 whole entry T350M, the tested form may be a part) above, with F171L, M350T counted along it
smiles,measurement,setting,value
COc1ccc(C(=O)CCCc2ccccc2)cc1,activity at 10 µM,[1],< 50%
Clc1cnc(Oc2ccc(Oc3ncc(Cl)cc3Cl)cc2)c(Cl)c1,activity at 1 µM,[2],< 50%
same,inhibition at 1 µM,[3],< 50%
same,activity at 1 µM,[4],< 50%
same,activity at 1 µM,[5],< 50%
same,Activity,[6],50%
same,inhibition at 1 µM,[7],≥ 50%
same,activity at 1 µM,[8],< 50%
same,inhibition at 1 µM,[9],50%
same,inhibition at 1 µM,[10],≥ 50%
same,activity at 1 µM,[11],< 50%
same,activity at 1 µM,[12],< 50%
same,activity at 1 µM,[13],< 50%
same,activity at 1 µM,[14],< 50%
same,inhibition at 1 µM,[15],≥ 50%
C[C@]12CC[C@@H](O)C[C@@H]1CC[C@@H]1[C@@H]2CC[C@]2(C)C=CC[C@@H]12 [ANDROSTENOL],inhibition at 10 µM,[16],50%
same,inhibition at 10 µM,[17],< 50%
Clc1ccccc1C(c1ccccc1)(c1ccccc1)n1ccnc1 [CLOTRIMAZOLE],Activity,[18],< 50%
same,Activity,[19],>= 50%
same,inhibition at 2 µM,[20],50%
same,inhibition at 2 µM,[21],≥ 50%
same,inhibition at 2 µM,[22],≥ 50%
